The test system of assay [1] is Lithobates pipiens. The experiment in a line: Ability to stimulate melanosome dispersion in vitro in the frog skin activity measured relative to alpha-MSH. It is filed as functional. The procedure, abridged: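 Rana pipiens skin in vitro; melanosome dispersion read as skin darkening. Test solutions made by serial dilution from a 10⁻⁴ M stock. n = 6 or more skins per point, mean ± SE. Potency relative to α-MSH derived from parallel dose–response curves over the linear portion.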

The test system of assay [2] is Anolis carolinensis. The experiment in a line: Ability to stimulate melanosome dispersion in vitro in the lizard skin activity measured relative to alpha-MSH. The format is functional. The procedure, abridged:
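Anolis carolinensis skin in vitro; melanosome dispersion read as skin darkening. Test solutions serially diluted from a 10⁻⁴ M stock. n = 6 skins per point, mean ± SE. Relative potency versus α-MSH taken from parallel dose–response curves over the linear range.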

Assay [3] is filed under the species Mus musculus. The assay is described as follows: Adenylate cyclase activity in vitro in the membrane fraction from S-91 mouse melanoma tumors activity measured relative to alpha-MSH. The format is functional, cell membranes. In a few lines: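 Particulate membrane fraction from S-91 (Cloudman) melanoma tumors grown in […] mice. Adenylate cyclase measured as conversion of [α-³²P]ATP to [³²P]cAMP, with cAMP isolated and detected by the Salomon method. Potency relative to α-MSH from parallel dose–response curves.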

Bridge positions count the residues as written; N and C are the ends. Peptide text beside a SMILES is read from it.

Take `CC(=O)N[C@H]1CSSC[C@@H](C(N)=O)NC(=O)[C@H](Cc2c[nH]c3ccccc23)NC(=O)[C@H](CCCN=C(N)N)NC(=O)[C@H](Cc2ccccc2)NC(=O)[C@H](Cc2c[nH]cn2)NC(=O)[C@H](CCC(=O)O)NC1=O`: the Relative potency in assay [1] turned out to be 0.06; in assay [2], 0.003.
On to `CC(=O)N[C@H]1CSSC[C@@H](C(=O)N[C@@H](CCCCN)C(=O)N2CCC[C@@H]2C(N)=O)NC(=O)[C@H](Cc2c[nH]c3ccccc23)NC(=O)[C@@H](CCCN=C(N)N)NC(=O)[C@H](Cc2ccccc2)NC(=O)[C@@H](Cc2c[nH]cn2)NC(=O)[C@H](CCC(=O)O)NC1=O`, for which, in assay [3], the Relative potency came to 1.4.
For the compound `CC(=O)N[C@@H](CO)C(=O)N[C@@H](Cc1ccc(O)cc1)C(=O)N[C@@H](CO)C(=O)N[C@H]1CSSC[C@@H](C(=O)N[C@@H](CCCCN)C(=O)N2CCC[C@H]2C(=O)N[C@H](C(N)=O)C(C)C)NC(=O)[C@H](Cc2c[nH]c3ccccc23)NC(=O)[C@H](CCCN=C(N)N)NC(=O)[C@H](Cc2ccccc2)NC(=O)[C@H](Cc2c[nH]cn2)NC(=O)[C@H](CCC(=O)O)NC1=O` (Ac-SYSCEHFRWCKPV-NH2; disulfide 4-10), the Relative potency in assay [1] came out at 10; in assay [2], 2.
The matching figures for `CC(=O)N[C@H]1CSSC[C@@H](C(=O)N[C@@H](CCCCN)C(N)=O)NC(=O)[C@H](Cc2c[nH]c3ccccc23)NC(=O)[C@H](CCCN=C(N)N)NC(=O)[C@H](Cc2ccccc2)NC(=O)[C@H](Cc2c[nH]cn2)NC(=O)[C@H](CCC(=O)O)NC1=O`: 0.16 and 0.07.
For `CSCC[C@H](NC(C)=O)C(=O)N[C@@H](CCC(=O)O)C(=O)N[C@@H](Cc1c[nH]cn1)C(=O)N[C@@H](Cc1ccccc1)C(=O)N[C@@H](CCCN=C(N)N)C(=O)N[C@@H](Cc1c[nH]c2ccccc12)C(=O)NCC(N)=O`, the Relative potency in assay [3] was 0.03; in assay [1], 0.0007; in assay [2], 0.03.
Turning to `CC(=O)N[C@H]1CSSC[C@@H](C(=O)N[C@@H](CCCCN)C(=O)N2CCC[C@H]2C(N)=O)NC(=O)[C@H](Cc2c[nH]c3ccccc23)NC(=O)[C@H](CCCN=C(N)N)NC(=O)[C@@H](Cc2ccccc2)NC(=O)[C@H](Cc2c[nH]cn2)NC(=O)[C@H](CCC(=O)O)NC1=O`, the values for the Relative potency in assay [1] and in assay [2] were 20 and 6, respectively.
The matching figures for `CC(=O)N[C@H]1CSSC[C@@H](C(=O)N[C@@H](CCCCN)C(=O)N2CCC[C@H]2C(=O)N[C@H](C(N)=O)C(C)C)NC(=O)[C@H](Cc2c[nH]c3ccccc23)NC(=O)[C@H](CCCN=C(N)N)NC(=O)[C@H](Cc2ccccc2)NC(=O)[C@H](Cc2c[nH]cn2)NC(=O)[C@H](CCC(=O)O)NC1=O`: 30 and 0.6.
In assay [3], `CC(=O)N[C@H]1CSSC[C@@H](C(=O)N[C@@H](CCCCN)C(=O)N2CCC[C@@H]2C(=O)N[C@H](C(N)=O)C(C)C)NC(=O)[C@H](Cc2c[nH]c3ccccc23)NC(=O)[C@@H](CCCN=C(N)N)NC(=O)[C@H](Cc2ccccc2)NC(=O)[C@@H](Cc2c[nH]cn2)NC(=O)[C@H](CCC(=O)O)NC1=O` yielded a Relative potency of 1.1.
`CC(=O)N[C@H]1CSSC[C@@H](C(=O)N[C@@H](CCCCN)C(=O)N2CCC[C@H]2C(N)=O)NC(=O)[C@H](Cc2c[nH]c3ccccc23)NC(=O)[C@H](CCCN=C(N)N)NC(=O)[C@H](Cc2ccccc2)NC(=O)[C@H](Cc2c[nH]cn2)NC(=O)[C@H](CCC(=O)O)NC1=O`: the Relative potency amounted to 10 in assay [1] and 1.5 in assay [2].
In assay [3], `CC(=O)N[C@H]1CSSC[C@@H](C(N)=O)NC(=O)[C@H](Cc2c[nH]c3ccccc23)NC(=O)[C@@H](CCCN=C(N)N)NC(=O)[C@H](Cc2ccccc2)NC(=O)[C@@H](Cc2c[nH]cn2)NC(=O)[C@H](CCC(=O)O)NC1=O` showed a Relative potency of 0.016.
Same read-out and setting: in the case of `CC(=O)N[C@H]1CSSC[C@@H](C(=O)N[C@@H](CCCCN)C(N)=O)NC(=O)[C@H](Cc2c[nH]c3ccccc23)NC(=O)[C@@H](CCCN=C(N)N)NC(=O)[C@H](Cc2ccccc2)NC(=O)[C@@H](Cc2c[nH]cn2)NC(=O)[C@H](CCC(=O)O)NC1=O` it was 0.16.

These data come from ChEMBL document CHEMBL1122765, “Cyclic melanotropins. 5. Importance of the C-terminal tripeptide (Lys-Pro-Val)” (1984).
